Each block holds one compound with its values, some of them ahead of it. Calls of active or inactive are those of the source. No cut-off for these calls is given here.
Experiments:
[1] = system: Cryptosporidium parvum; assay: Inhibition of recombinant Cryptosporidium parvum FIKK assessed as change in melting temperature at 50 uM by differential static light scattering method
[2] = Inhibition of recombinant Cryptosporidium parvum FIKK using RRRAPSFYRK peptide as substrate by NADH coupled LDH-PK ATPase assay
[3] = Inhibition of Cryptosporidium parvum CDPK1 using PLARTLSVAGLPGKK peptide as substrate by NADH coupled LDH-PK ATPase assay
Summary of the method: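 NADH-coupled LDH-PK ATPase read-out with 1.2 nM recombinant CpCDPK1, 0.25 mM ATP, 0.1 mM Syntide 2.0 peptide and 2 mM CaCl2. Inhibitors were made as 10 mM DMSO stocks and tested in 2-fold serial dilutions. IC50 is the average of triplicate experiments.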

[4] = Ratio of EC50 for antiparasitic activity against Cryptosporidium parvum Iowa oocysts infected in human HCT8 cells to IC50 for Cryptosporidium parvum CDPK1; format: functional
[5] = Ratio of EC50 for antiparasitic activity against Cryptosporidium parvum Iowa oocysts infected in human HCT8 cells to IC50 for recombinant Cryptosporidium parvum FIKK; format: functional, cell-based
[6] = system: Cryptosporidium parvum; assay: Antiparasitic activity against Cryptosporidium parvum Iowa oocysts infected in human HCT8 cells pretreated prior to infection measured after 48 hrs by fluorescein labeled Vicia villosa lectin/Hoechst 33258 staining based epifluorescence microscopic analysis; format: functional, organism-based
Summary of the method: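 HCT-8 cells grown in RPMI-1640 with 10% heat-inactivated FBS and penicillin. Three-fold compound dilutions in culture medium were added to confluent cells before about 5500 excysted C. parvum Iowa oocysts per well. After 48 h, cells were fixed with 4% paraformaldehyde and permeabilized. Vacuoles were stained with fluorescein-Vicia villosa lectin (1.33 µg/mL, 1 h, 37 °C) and nuclei with Hoechst 33258, then imaged by epifluorescence microscopy.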

[7] = Efflux ratio of permeability in human Caco2 cells; format: ADME, cell-based; conditions: Caco-2
[8] = Permeability in human Caco2 cells; format: ADME, cell-based; conditions: Caco-2, read-out: permeability
[9] = molecular target: Vascular endothelial growth factor receptor 2 (Homo sapiens) (UniProt P35968); assay: Inhibition of human KDR at 1 uM relative to control
Sequence of Vascular endothelial growth factor receptor 2 (Homo sapiens) (P35968 whole entry): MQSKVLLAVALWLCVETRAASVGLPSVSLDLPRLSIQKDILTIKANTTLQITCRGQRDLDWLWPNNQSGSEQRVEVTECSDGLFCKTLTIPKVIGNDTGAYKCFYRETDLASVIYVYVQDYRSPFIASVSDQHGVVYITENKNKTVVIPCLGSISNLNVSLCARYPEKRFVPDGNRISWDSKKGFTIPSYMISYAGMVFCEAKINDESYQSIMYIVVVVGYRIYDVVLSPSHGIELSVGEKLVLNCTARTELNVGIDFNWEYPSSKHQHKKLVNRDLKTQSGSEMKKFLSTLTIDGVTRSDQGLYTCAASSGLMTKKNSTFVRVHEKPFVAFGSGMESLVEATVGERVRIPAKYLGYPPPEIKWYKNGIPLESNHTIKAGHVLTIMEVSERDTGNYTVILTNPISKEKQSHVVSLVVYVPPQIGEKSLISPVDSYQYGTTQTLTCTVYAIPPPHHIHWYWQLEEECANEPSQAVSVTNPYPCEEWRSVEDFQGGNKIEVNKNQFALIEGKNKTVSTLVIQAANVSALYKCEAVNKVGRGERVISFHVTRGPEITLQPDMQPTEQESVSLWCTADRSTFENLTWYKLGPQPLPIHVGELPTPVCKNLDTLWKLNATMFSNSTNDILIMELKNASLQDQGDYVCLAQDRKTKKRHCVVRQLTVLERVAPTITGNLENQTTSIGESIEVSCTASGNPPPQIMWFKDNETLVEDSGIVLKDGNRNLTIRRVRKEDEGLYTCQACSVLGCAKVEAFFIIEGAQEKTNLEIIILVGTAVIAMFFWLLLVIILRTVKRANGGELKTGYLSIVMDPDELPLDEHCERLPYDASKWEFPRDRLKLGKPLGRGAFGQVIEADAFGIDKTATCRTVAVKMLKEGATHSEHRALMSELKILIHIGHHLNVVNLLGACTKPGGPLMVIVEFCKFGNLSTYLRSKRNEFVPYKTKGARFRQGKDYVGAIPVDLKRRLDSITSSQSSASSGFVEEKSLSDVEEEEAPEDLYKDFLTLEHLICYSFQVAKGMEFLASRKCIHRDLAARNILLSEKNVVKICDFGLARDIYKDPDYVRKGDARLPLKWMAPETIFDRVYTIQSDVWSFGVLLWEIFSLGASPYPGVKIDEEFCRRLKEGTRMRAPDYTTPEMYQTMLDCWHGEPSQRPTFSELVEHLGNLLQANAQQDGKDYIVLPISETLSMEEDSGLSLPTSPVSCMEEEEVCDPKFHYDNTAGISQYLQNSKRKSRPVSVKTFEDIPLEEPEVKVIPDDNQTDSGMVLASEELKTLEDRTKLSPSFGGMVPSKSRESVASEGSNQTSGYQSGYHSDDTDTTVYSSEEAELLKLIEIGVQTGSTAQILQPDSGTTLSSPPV

[10] = molecular target: Mitogen-activated protein kinase kinase kinase kinase 4 (Homo sapiens) (UniProt O95819); assay: Inhibition of human MAP4K4 at 1 uM relative to control
[11] = molecular target: Vascular endothelial growth factor receptor 2 (Homo sapiens) (UniProt P35968); assay: Inhibition of human KDR at 100 nM relative to control
[12] = molecular target: Calcium-dependent protein kinase 2 (Cryptosporidium parvum) (UniProt Q6S4V9); assay: Inhibition of Cryptosporidium parvum calcium-dependent protein kinase 2 assessed as change in melting temperature by DSLS method
Sequence of Calcium-dependent protein kinase 2 (Cryptosporidium parvum) (Q6S4V9 as listed by the source): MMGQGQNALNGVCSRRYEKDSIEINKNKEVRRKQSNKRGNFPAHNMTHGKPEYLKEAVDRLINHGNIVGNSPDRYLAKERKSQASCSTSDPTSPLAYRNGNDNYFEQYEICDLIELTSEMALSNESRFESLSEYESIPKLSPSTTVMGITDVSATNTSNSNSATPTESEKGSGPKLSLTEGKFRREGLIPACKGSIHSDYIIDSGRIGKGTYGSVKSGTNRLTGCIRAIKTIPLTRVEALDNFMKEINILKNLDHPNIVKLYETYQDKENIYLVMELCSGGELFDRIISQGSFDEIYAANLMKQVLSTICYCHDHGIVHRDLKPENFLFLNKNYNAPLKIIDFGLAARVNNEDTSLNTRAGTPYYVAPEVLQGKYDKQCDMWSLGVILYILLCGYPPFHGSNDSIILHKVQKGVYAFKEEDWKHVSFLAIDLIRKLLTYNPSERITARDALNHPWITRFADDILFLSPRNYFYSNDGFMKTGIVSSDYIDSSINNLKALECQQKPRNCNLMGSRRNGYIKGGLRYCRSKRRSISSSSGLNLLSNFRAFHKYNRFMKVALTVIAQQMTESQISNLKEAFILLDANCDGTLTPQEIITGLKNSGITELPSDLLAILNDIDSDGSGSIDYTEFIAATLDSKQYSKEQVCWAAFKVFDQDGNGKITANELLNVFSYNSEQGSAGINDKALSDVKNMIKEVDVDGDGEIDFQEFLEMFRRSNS

[13] = Inhibition of Cryptosporidium parvum CDPK6
[14] = Inhibition of Cryptosporidium parvum Iowa II ser/Thr protein kinase FIKK
[15] = system: Cryptosporidium parvum; assay: Inhibition of Cryptosporidium parvum CDPK6 assessed as change in melting temperature by DSLS method
[16] = molecular target: Mitogen-activated protein kinase (Cryptosporidium parvum (strain Iowa II), UniProt A3FQ79); assay: Inhibition of Cryptosporidium parvum Iowa II mitogen-activated protein kinase
[17] = system: Cryptosporidium parvum Iowa II; assay: Inhibition of Cryptosporidium parvum Iowa II glycogen synthase kinase assessed as change in melting temperature by DSLS method
[18] = molecular target: Cgd5_820 protein (Cryptosporidium parvum) (UniProt F0X4H1); assay: Inhibition of Cryptosporidium parvum calcium/calmodulin dependent protein kinase with a kinase domain and 4 calmodulin like EF hands assessed as change in melting temperature by DSLS method
[19] = Inhibition of Cryptosporidium parvum Iowa II cyclin-dependent kinase 3
[20] = Inhibition of Cryptosporidium parvum Iowa II calcium/calmodulin-dependent protein kinase
[21] = Inhibition of Cryptosporidium parvum Iowa II serine/threonine-protein kinase Nek2
[22] = system: Cryptosporidium parvum Iowa II; assay: Inhibition of Cryptosporidium parvum Iowa II calcium/calmodulin-dependent protein kinase assessed as change in melting temperature by DSLS method
[23] = Inhibition of Cryptosporidium parvum Iowa II glycogen synthase kinase
[24] = molecular target: Cgd5_820 protein (Cryptosporidium parvum, UniProt F0X4H1); assay: Inhibition of Cryptosporidium parvum calcium/calmodulin dependent protein kinase with a kinase domain and 4 calmodulin like EF hands
[25] = molecular target: Cell division control protein 28, putative (Cryptosporidium parvum (strain Iowa II), UniProt A3FPL9); assay: Inhibition of Cryptosporidium parvum Iowa II cell division control protein 28
Sequence of Cell division control protein 28, putative (A3FPL9 whole entry): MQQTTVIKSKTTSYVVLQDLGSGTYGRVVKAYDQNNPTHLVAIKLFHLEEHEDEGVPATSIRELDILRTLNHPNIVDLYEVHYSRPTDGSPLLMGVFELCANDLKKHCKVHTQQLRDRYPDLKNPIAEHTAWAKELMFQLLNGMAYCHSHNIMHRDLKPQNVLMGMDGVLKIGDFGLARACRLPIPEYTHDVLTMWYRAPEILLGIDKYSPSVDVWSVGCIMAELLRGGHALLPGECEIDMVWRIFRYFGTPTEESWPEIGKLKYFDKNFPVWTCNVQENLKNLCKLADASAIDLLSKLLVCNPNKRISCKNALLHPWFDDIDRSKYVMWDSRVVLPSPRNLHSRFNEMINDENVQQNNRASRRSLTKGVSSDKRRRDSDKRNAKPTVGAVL

[26] = molecular target: Mitogen-activated protein kinase (Cryptosporidium parvum (strain Iowa II)) (UniProt A3FQ79); assay: Inhibition of Cryptosporidium parvum Iowa II mitogen-activated protein kinase assessed as change in melting temperature by DSLS method
[27] = molecular target: Calcium-dependent protein kinase 2 (Cryptosporidium parvum, UniProt Q6S4V9); assay: Inhibition of Cryptosporidium parvum calcium-dependent protein kinase 2
Sequence of Calcium-dependent protein kinase 2 (Q6S4V9 whole entry): as the sequence (Q6S4V9 as listed by the source) above

[28] = system: Cryptosporidium parvum Iowa II; assay: Inhibition of Cryptosporidium parvum Iowa II cyclin-dependent kinase 3 assessed as change in melting temperature by DSLS method
[29] = molecular target: Cell division control protein 28, putative (Cryptosporidium parvum (strain Iowa II)) (UniProt A3FPL9); assay: Inhibition of Cryptosporidium parvum Iowa II cell division control protein 28 assessed as change in melting temperature by DSLS method
[30] = molecular target: Calcium/calmodulin-dependent protein kinase with a kinase domain and 2 calmodulin-like EF hands (Cryptosporidium parvum (strain Iowa II)) (UniProt Q5CZ29); assay: Inhibition of Cryptosporidium parvum Iowa II calcium/calmodulin-dependent protein kinase with a kinase domain and 2 calmodulin-like EF hands assessed as change in melting temperature by DSLS method
[31] = system: Cryptosporidium parvum Iowa II; assay: Inhibition of Cryptosporidium parvum Iowa II Serine/threonine-protein kinase Nek2 assessed as change in melting temperature by DSLS method
[32] = molecular target: Mitogen-activated protein kinase 14 (Homo sapiens) (UniProt Q16539); assay: Inhibition of human p38alpha at 1 uM relative to control
Sequence of Mitogen-activated protein kinase 14 (Homo sapiens) (Q16539 whole entry, the tested form may be a part): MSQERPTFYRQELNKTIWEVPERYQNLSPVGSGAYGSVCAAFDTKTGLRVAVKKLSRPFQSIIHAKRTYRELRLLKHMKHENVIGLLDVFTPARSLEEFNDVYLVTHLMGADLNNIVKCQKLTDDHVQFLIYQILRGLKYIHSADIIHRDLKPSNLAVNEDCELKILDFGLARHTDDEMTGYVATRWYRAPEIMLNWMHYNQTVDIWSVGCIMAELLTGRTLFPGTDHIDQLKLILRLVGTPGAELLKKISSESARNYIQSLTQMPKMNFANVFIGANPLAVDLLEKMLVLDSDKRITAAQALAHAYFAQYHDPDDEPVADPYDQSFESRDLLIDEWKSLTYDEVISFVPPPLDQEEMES

[33] = molecular target: Calcium/calmodulin-dependent protein kinase with a kinase domain and 4 calmodulin like EF hands (Cryptosporidium parvum (strain Iowa II)) (UniProt Q5CYL9); assay: Inhibition of Cryptosporidium parvum Iowa II calcium/calmodulin-dependent protein kinase with a kinase domain and 4 calmodulin like EF hands assessed as change in melting temperature by DSLS method
Sequence of Calcium/calmodulin-dependent protein kinase with a kinase domain and 4 calmodulin like EF hands (Cryptosporidium parvum (strain Iowa II)) (Q5CYL9 as listed by the source): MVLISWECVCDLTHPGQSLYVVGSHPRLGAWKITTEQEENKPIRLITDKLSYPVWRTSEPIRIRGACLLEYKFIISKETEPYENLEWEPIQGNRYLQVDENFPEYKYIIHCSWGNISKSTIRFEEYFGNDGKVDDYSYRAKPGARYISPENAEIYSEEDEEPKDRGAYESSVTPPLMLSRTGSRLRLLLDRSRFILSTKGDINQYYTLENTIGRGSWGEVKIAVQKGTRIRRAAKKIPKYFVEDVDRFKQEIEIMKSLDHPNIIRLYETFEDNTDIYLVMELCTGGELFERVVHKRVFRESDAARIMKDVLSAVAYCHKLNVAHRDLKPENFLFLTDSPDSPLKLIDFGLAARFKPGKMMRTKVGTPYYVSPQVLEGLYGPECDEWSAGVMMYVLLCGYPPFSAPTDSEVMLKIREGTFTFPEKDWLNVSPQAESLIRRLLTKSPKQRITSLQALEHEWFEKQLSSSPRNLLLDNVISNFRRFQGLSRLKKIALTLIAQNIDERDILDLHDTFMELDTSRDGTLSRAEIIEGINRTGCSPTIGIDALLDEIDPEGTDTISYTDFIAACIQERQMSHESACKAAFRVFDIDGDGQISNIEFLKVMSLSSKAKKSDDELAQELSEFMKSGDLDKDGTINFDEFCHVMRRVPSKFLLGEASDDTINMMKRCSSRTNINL

[34] = molecular target: Calcium/calmodulin-dependent protein kinase with a kinase domain and 2 calmodulin-like EF hands (Cryptosporidium parvum (strain Iowa II), UniProt Q5CZ29); assay: Inhibition of Cryptosporidium parvum Iowa II calcium/calmodulin-dependent protein kinase with a kinase domain and 2 calmodulin-like EF hands
[35] = system: Cryptosporidium parvum; assay: Inhibition of Cryptosporidium parvum CDPK1 assessed as increase in thermal stabilization
[36] = molecular target: Calcium/calmodulin-dependent protein kinase with a kinase domain and 4 calmodulin like EF hands (Cryptosporidium parvum (strain Iowa II), UniProt Q5CYL9); assay: Inhibition of Cryptosporidium parvum Iowa II calcium/calmodulin-dependent protein kinase with a kinase domain and 4 calmodulin like EF hands
Sequence of Calcium/calmodulin-dependent protein kinase with a kinase domain and 4 calmodulin like EF hands (Q5CYL9 whole entry, the tested form may be a part): as the sequence (Q5CYL9 as listed by the source) above

[37] = system: Cryptosporidium parvum; assay: Antiparasitic activity against Cryptosporidium parvum isolate AUCP-1 sporozoites infected in human HCT8 cells treated for 24 hrs followed by compound washout and supplemented with fresh medium containing compound at 24 intervals; format: functional, organism-based; conditions: isolate AUCP-1, HCT-8, 24 h
[38] = Cryptosporidium parvum, Iowa, HCT-8, read-out: EC50

ΔTm [1]: 4.2 °C | IC50 [2]: 42 nM | IC50 [3]: 190 nM
SMILES: Nc1nc(-c2ccccc2)c(-c2ccc3ncccc3n2)s1

IC50 [2]: 3600 nM | IC50 [3]: 1510 nM
SMILES: CNc1nc(-c2cccc(Cl)c2)c(-c2ccc3ncccc3n2)s1

IC50 [2]: 750 nM | IC50 [3]: > 10000 nM
SMILES: Nc1nc(-c2ccc(Cl)c(Cl)c2)c(-c2ccc3ncccc3n2)s1

ΔTm [1]: 0.82 °C | EC50 [6, 38]: 3.9 µM | IC50 [2]: 2900 nM | IC50 [3]: 19 nM
SMILES: Cc1ccc(-c2nc(N)sc2-c2ccc3ncccc3n2)cc1C
Ratio [4]: 204 | Ratio [5]: 1.3

IC50 [2]: > 10000 nM | IC50 [3]: 400 nM
SMILES: Cc1ccnc2ccc(-c3sc(N)nc3-c3ccc(F)c(Cl)c3)nc12

IC50 [2]: 140 nM | IC50 [3]: 73 nM
SMILES: Cc1cc(-c2nc(N)sc2-c2ccc3ncccc3n2)ccc1F

IC50 [2]: > 10000 nM | IC50 [3]: 330 nM
SMILES: CC(=O)Nc1nc(-c2cccc(Cl)c2)c(-c2ccc3ncccc3n2)s1

ΔTm [1]: 3.6 °C | IC50 [2]: 25 nM | IC50 [3]: 450 nM
SMILES: Nc1nc(-c2ccc(F)c(Cl)c2)c(-c2ccc3ncccc3n2)s1

EC50 [6]: Not Active | IC50 [2]: > 10000 nM | IC50 [3]: 3500 nM
SMILES: Nc1nc(-c2cc(Cl)cc(Cl)c2)c(-c2ccc3ncccc3n2)s1

IC50 [2]: 4100 nM | IC50 [3]: 1500 nM
SMILES: N#Cc1cccc(-c2nc(N)sc2-c2ccc3ncccc3n2)c1

ΔTm [1]: 4.9 °C | efflux ratio [7]: < 1 | EC50 [6, 38]: 1.3 µM | IC50 [2]: 220 nM | IC50 [3]: 210 nM | Papp [8]: 16 ×10⁻⁶ cm/s
SMILES: Nc1nc(-c2cccc(F)c2)c(-c2ccc3ncccc3n2)s1
Ratio [4]: 6 | Ratio [5]: 6

ΔTm [1]: 4.7 °C | IC50 [2]: 220 nM | IC50 [3]: 220 nM
SMILES: Nc1nc(-c2ccc(F)cc2)c(-c2ccc3ncccc3n2)s1 [GW785804X]

ΔTm [1]: 1 °C | IC50 [2]: > 10000 nM | IC50 [3]: > 10000 nM
SMILES: CC(C)c1cccc(-c2nc(N)sc2-c2ccc3ncccc3n2)c1

ΔTm [1]: 0.4 °C | IC50 [2]: > 10000 nM | IC50 [3]: 2600 nM
SMILES: COc1ccc(-c2nc(N)sc2-c2ccc3ncccc3n2)cc1

SMILES: Nc1nc(-c2cccc(Cl)c2)c(-c2ccc3ncccc3n2)s1 [GW780159X]
inhibition [9]: 67% | ΔTm [1]: 5.1 °C | Ratio [4]: 66 | inhibition [10]: 60% | inhibition [11]: 33% | ΔTm [12]: < 2 °C | IC50 [13]: > 10 µM | IC50 [14]: 3 nM | ΔTm [15]: < 2 °C | IC50 [16]: > 10 µM | ΔTm [17]: < 2 °C | ΔTm [18]: < 2 °C | IC50 [19]: > 10 µM | Ratio [5]: 1840 | IC50 [20]: > 10 µM | EC50 [6, 38]: 5.5 µM | IC50 [2]: 3 nM | IC50 [21]: > 10 µM | ΔTm [22]: < 2 °C | IC50 [23]: > 10 µM | IC50 [24]: > 10 µM | IC50 [25]: > 10 µM | ΔTm [26]: < 2 °C | IC50 [27]: > 10 µM | ΔTm [28]: < 2 °C | IC50 [3]: 84 nM | ΔTm [29]: < 2 °C | ΔTm [30]: < 2 °C | ΔTm [31]: < 2 °C | inhibition [32]: 50% | ΔTm [33]: < 2 °C | IC50 [34]: > 10 µM | inhibition [35]: Active | IC50 [36]: > 10 µM

IC50 [2]: 1200 nM | IC50 [3]: 350 nM
SMILES: Nc1nc(-c2cccc(C(F)(F)F)c2)c(-c2ccc3ncccc3n2)s1

IC50 [2]: > 10000 nM | IC50 [3]: 74 nM
SMILES: CCc1cccc(-c2nc(N)sc2-c2ccc3ncccc3n2)c1

IC50 [2]: 3260 nM | IC50 [3]: 375 nM
SMILES: Nc1nc(-c2ccc(Cl)cc2)c(-c2ccc3ncccc3n2)s1

EC50 [37]: 2560 nM | EC50 [6, 38]: 4.1 µM
SMILES: CC(C)(C)n1nc(-c2cccc3ccccc23)c2c(N)ncnc21
Ratio [4]: 1

IC50 [2]: 180 nM | IC50 [3]: 260 nM
SMILES: COc1cccc(-c2nc(N)sc2-c2ccc3ncccc3n2)c1
